The source of these data is ChEMBL document CHEMBL1124344, “5-Piperazinylalkyl-2(3H)-oxazolones with neuroleptic activity” (J Med Chem, 1989).

What all share (format): functional
In experiment [1] the test system is Mus musculus. As to the kind of experiment: Anticonvulsant activity against electroshock-induced convulsions, after 5 hour of peroral administration in mouse at a dose of 40 mg/kg. Particulars: route oral. In short, it runs like this: (§1)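 Compounds were dosed as bases suspended in arabic gum at 10 mL/kg orally, after an overnight fast, with vehicle controls. Protection meant no bilateral forepaw clonic seizures or head twitches (tryptamine), or no tonic hind-limb extension (the other two). ED50 is the dose protecting 50%, by probit analysis.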

The test system of experiment [2] is Mus musculus. As to the kind of experiment: Anticonvulsant activity against pentylenetetrazole-induced convulsions, after 5 hour of peroral administration in mouse at a dose of 40 mg/kg. Particulars: route oral. Put shortly: (§2)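 Male mice dosed orally (arabic gum, 10 mL/kg) 1 or 5 h before challenge with tryptamine 100 mg/kg iv, pentylenetetrazol 110 mg/kg ip, or maximal electroshock. Protection means no bilateral forepaw clonic seizures and head twitches (tryptamine) or no tonic hind-limb extension (others). ED50 protects 50% of mice.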

Experiment [3] has as its system Mus musculus. The experiment in a line: Activity of inclined screen in mouse, after 5 hour of peroral administration in mouse at a dose of 60 mg/kg. To be noted: route oral. In short, it runs like this:
(§3)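 Male mice dosed orally (arabic gum suspension, 10 mL/kg, fasted overnight) 1 or 5 h before testing. Placed for 1 h on a wire screen bent at 60° to the horizontal. Ataxic or miorelaxed mice slide off. ED50 is the dose at which 50% of mice fall, by probit analysis. Ten animals per dose, with vehicle controls.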

The test system of experiment [4] is Mus musculus. The experiment in a line: Anticonvulsant activity against pentylenetetrazole-induced convulsions, after 1 hour of peroral administration in mouse at a dose of 40 mg/kg. Particulars: route oral. Put shortly: as §2
For experiment [5], the system named is Mus musculus. As to the kind of experiment: Anticonvulsant activity against electroshock-induced convulsions, after 1 hour of peroral administration in mouse at a dose of 40 mg/kg. To be noted: route oral. Put shortly: as §1
Experiment [6] relates to Mus musculus. The experiment in a line: Inhibition of spontaneous motor activity after 5 hour of peroral administration in mouse. Particulars: po. Put shortly:
(§4)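 Mice in groups of five were dosed orally with gum arabic suspensions at 10 mL/kg after an overnight fast, with a vehicle control group. Locomotion was counted for 10 min in a photocell activity cage, in at least two groups per dose. ED50, by probit analysis, is the dose giving 50% inhibition against controls.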

The subject of experiment [7] is Mus musculus. The experiment in a line: Inhibitory activity against tremorine-induced tremors, after 5 hour of peroral administration in mouse at dose 7.5 mg/kg. Particulars: route oral. In short, it runs like this: (§5)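 Male mice fasted overnight, dosed orally with arabic gum suspension (10 mL/kg) 1 or 5 h before test, vehicle controls included. Tremorine 20 mg/kg ip given 1 h after compounds; central (tremor) and peripheral (salivation) parasympathetic signs recorded. ED50 = dose protecting 50% of animals, by probit analysis.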

The test system of experiment [8] is Mus musculus. As to the kind of experiment: Inhibitory activity against tremorine-induced tremors, after 1 hour of peroral administration in mouse at dose 7.5 mg/kg. To be noted: route oral. In short, it runs like this: as §5
The subject of experiment [9] is Mus musculus. The experiment in a line: Inhibition of spontaneous locomotor activity, after 5 hour of peroral administration in mouse. Particulars: po. In short, it runs like this: as §4
Experiment [10] has as its system Mus musculus. The experiment in a line: Inhibitory activity against tremorine-induced salivation, after 1 hour of peroral administration in mouse at dose of 60 mg/kg. To be noted: route oral. In short, it runs like this:
as §5

In experiment [11] the test system is Mus musculus. The experiment in a line: Anticonvulsant activity against electroshock-induced convulsions, after 1 hour of peroral administration in mouse at dose of 100 mg/kg. To be noted: route oral. Put shortly:
as §1

Experiment [12] has as its system Mus musculus. The experiment in a line: Anticonvulsant activity against pentylenetetrazole-induced convulsions, after 1 hour of peroral administration in mouse at dose of 100 mg/kg. To be noted: route oral. Put shortly:
as §1

The subject of experiment [13] is Mus musculus. As to the kind of experiment: Activity of inclined screen in mouse, after 5 hour of peroral administration in mouse at dose of 100 mg/kg. Particulars: route oral. Put shortly:
as §3

Experiment [14] concerns Mus musculus. As to the kind of experiment: Contractile activity in skeletal muscles, after 1 hour of peroral administration in mouse at dose of 0 mg/kg. To be noted: Muscle tissue, route oral. In short, it runs like this: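 Male mice were placed for 1 h on a 60° inclined wire screen just after dosing and 4 h later. In a second test, trained mice hung by the forepaws from a horizontal 1.8 mm wire 15 cm up; normal mice touch it with a hind paw within 2 s and stay ≥1 min. ED50 is the dose making 50% fall. Dosing was oral in gum arabic suspension at 10 mL/kg after an overnight fast.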

Experiment [15] deals with Mus musculus. As to the kind of experiment: Anticonvulsant activity against pentylenetetrazole-induced convulsions, after 1 hour of peroral administration in mouse at a dose of 100 mg/kg. Particulars: route oral. Put shortly: as §1
The subject of experiment [16] is Mus musculus. The experiment in a line: Anticonvulsant activity against electroshock-induced convulsions, after 1 hour of peroral administration in mouse at a dose of 100 mg/kg. Particulars: route oral. Put shortly:
as §1

Experiment [17] relates to Mus musculus. The experiment in a line: Anticonvulsant activity against tryptamine-induced convulsions, after 5 hour of peroral administration in mouse at a dose of 40 mg/kg. To be noted: route oral. Put shortly: as §1
Experiment [18] relates to Rattus norvegicus. The experiment in a line: Antagonistic activity against apomorphine-induced stereotypy in rats, by administering perorally at a dose of 100 mg/kg. To be noted: route oral. Put shortly:
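Male rats fasted overnight and given oral doses in arabic gum suspension (10 mL/kg) 1 h, or 1 and 5 h, before challenge. Apomorphine 3 mg/kg iv, with stereotypy observed 20 min later. ED50 is the dose inhibiting stereotypy in 50% of rats, per Janssen's method. Parenthetical entries give the maximal dose and percent activity.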

In experiment [19] the test system is Mus musculus. The experiment in a line: Activity of inclined screen in mouse, after 1 hour of peroral administration in mouse at a dose of 100 mg/kg. To be noted: route oral. In short, it runs like this:
as §3

The test system of experiment [20] is Mus musculus. The experiment in a line: Anticonvulsant activity against pentylenetetrazole-induced convulsions, after 5 hour of peroral administration in mouse at a dose of 100 mg/kg. Particulars: route oral. In short, it runs like this:
as §1

The subject of experiment [21] is Mus musculus. The experiment in a line: Anticonvulsant activity against pentylenetetrazole-induced convulsions, after 1 hour of peroral administration in mouse at a dose of 9.4 mg/kg. Particulars: route oral. Put shortly: as §1
Experiment [22] deals with Mus musculus. As to the kind of experiment: Inhibitory activity against tremorine-induced tremors, after 5 hour of peroral administration in mouse. Particulars: po.

The inhibition in vivo is the relative decrease from the control value, in per cent. Read a high inhibition in vivo as strong suppression. Broadly, the ED50 is the midpoint of the dose-response relation. Read a high ED50 as weaker potency. On to `COc1ccccc1N1CCN(CCCC(=O)c2ccc(F)cc2)CC1` [FLUANISONE], for which the inhibition in vivo at 40 mg/kg in experiment [1], in experiment [2], in experiment [4] and in experiment [5] was 0% each time. Further, in experiment [3], the inhibition in vivo at 60 mg/kg is 0%. This compound displayed an ED50 in experiment [6] of 15.7 mg/kg.

With `CN(C)CCCN1c2ccccc2Sc2ccc(Cl)cc21` [CHLORPROMAZINE], the inhibition in vivo at 7.5 mg/kg in experiment [7] was 15%; in experiment [8], 0%. It took a dose of 4.8 mg/kg to reach the 50% effect level in experiment [9] (ED50).

In experiment [10], `COc1ccccc1N1CCN(CCc2oc(=O)[nH]c2-c2ccc(F)cc2)CC1` [ZOLOPERONE] displayed an inhibition in vivo at 60 mg/kg of 0%. For the same compound, the inhibition in vivo at 100 mg/kg in experiment [11], in [12] and in [13] was 0% each time. The 50% effect level in experiment [14] (ED50) was put at a dose of 179 mg/kg.

With `O=c1[nH]c(-c2ccc(F)cc2)c(CCN2CCN(c3cc(Cl)cc(Cl)c3)CC2)o1` [LODIPERONE], the inhibition in vivo at 100 mg/kg in experiment [15], in experiment [16], in [18], in experiment [19] and in experiment [20] was 0% in each case. For the same compound, in experiment [17], 40 mg/kg produced 0% inhibition in vivo.

`O=C(CCCN1CCC(O)(c2ccc(Cl)cc2)CC1)c1ccc(F)cc1` [HALOPERIDOL] showed an inhibition in vivo at 9.4 mg/kg in experiment [21] of 0%. Also, in experiment [22], the 50% effect level (ED50) was put at a dose of 20 mg/kg.
